Data from ChEMBL document CHEMBL1126117, “Synthesis and chemical characterization of N-substituted phenoxazines directed toward reversing vinca alkaloid resistance in multidrug-resistant cancer cells” (J Med Chem, 1992).

Experiments:
GC3/Cl [1] = assay: Increase in the accumulation of vincristine in multi-drug resistant GC3/Cl (human adenocarcinoma) cell line in vitro.; type: functional
KB [2] = assay: Increase in the accumulation of vincristine in multi-drug resistant KB8-5 (HeLa variant) cell line in vitro.; type: functional, Homo sapiens; set-up: concentration or dose not given beside the values
Procedure, shortened: (§1)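 Radiolabel accumulation. Cell monolayers (2×10^6 cells, attached overnight; KBChR-8-5 kept with 10 ng/mL colchicine) were washed and held 10 min in physiologic Tris buffer. They were then given serum-free RPMI-1640 in 25 mM Hepes, pH 7.4, with [3H]VCR (70.4 nM) or [3H]VLB (49.5 nM), ±modulator at 100 μM (<0.1% DMSO), for 2 h at room temperature. Cells were washed in ice-cold PBS, trypsinized and scintillation-counted, with cell number counted per dish. Percent control = uptake with/without modulator ×100. Mean of two experiments, each done in triplicate.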

KB [3] = assay: Increase in the accumulation of vinblastine in multi-drug resistant KB8-5 (HeLa variant) cell line in vitro.; type: functional, Homo sapiens; set-up: concentration or dose not given beside the values; procedure, shortened: as §1
KB [4] = assay: Percent control was evaluated by measuring the ability to increase the vinca alkaloid, vinblastine(VLB) in KB8-5 cell line.; type: functional, Homo sapiens; procedure, shortened: as §1
KB [5] = assay: Percent control was evaluated by measuring the ability to increase the vinca alkaloid, vincristine(VCR) in KB8-5 cell line.; type: functional, Homo sapiens; procedure, shortened: as §1
GC3/Cl [6] = assay: Concentration required to produce 10% reduction in clonogenic survival of GC3/Cl cell line.; type: functional, cell-based; details: Homo sapiens
Procedure, shortened: (§2)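 Clonogenic survival. KBChR-8-5 cells were plated in triplicate at 1000/well and GC3 cells at 3000/well. After 24 h the medium was replaced with fresh medium holding modulator at 1-100 μM (final 0.1% DMSO). Cells were kept 7 days at 37 °C, then stained with crystal violet and the colonies counted. The 50% and 10% colony-reduction concentrations were read from concentration-survival curves versus controls.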

GC3/Cl [7] = assay: Concentration required to produce 50% reduction in clonogenic survival of GC3/Cl cell line.; type: functional, cell-based; details: Homo sapiens; procedure, shortened: as §2
GC3/Cl [8] = assay: Inhibitory concentration was evaluated by measuring the potentiation of VCR cytotoxicity in GC3/Cl cell line.; type: functional, cell-based; details: Homo sapiens
Procedure, shortened: (§3)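 Colony-formation assay. Cells were given graded VCR or VLB continuously for 7 days at 37 °C, with or without modulator at the concentration that alone reduced colony formation by 10%. Colonies were then stained with crystal violet and counted. Vinca IC50 values were derived with and without modulator, and the result was expressed as fold potentiation.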

GC3/Cl [9] = assay: Inhibitory concentration was evaluated by measuring the potentiation of VLB cytotoxicity in GC3/Cl cell line.; type: functional, cell-based; details: Homo sapiens; procedure, shortened: as §3
GC3/Cl [10] = assay: Increase in the accumulation of vinblastine in multi-drug resistant GC3/Cl (human adenocarcinoma) cell line in vitro.; type: functional; set-up: concentration or dose not given beside the values
KB [11] = assay: Concentration required to produce 50% reduction in clonogenic survival of KB8-5 cell line.; type: functional, cell-based; details: Homo sapiens; procedure, shortened: as §2
KB [12] = assay: Inhibitory concentration was evaluated by measuring the potentiation of VCR cytotoxicity in KB8-5 cell line.; type: functional, cell-based; details: Homo sapiens; procedure, shortened: as §3
KB [13] = assay: Inhibitory concentration was evaluated by measuring the potentiation of VLB cytotoxicity in KB8-5 cell line.; type: functional, cell-based; details: Homo sapiens; procedure, shortened: as §3
KB [14] = assay: Concentration required to produce 10% reduction in clonogenic survival of KB8-5 cell line.; type: functional; details: Homo sapiens; procedure, shortened: as §2

## O=C(N1c2ccccc2Oc2ccccc21)C(F)(F)F
GC3/Cl [1]
  Control: 230%
KB [2]
  Control: 415%
KB [3]
  Control: 827%

## CCN(CC)CC(=O)N1c2ccccc2Oc2ccccc21
GC3/Cl [1]
  Control: 160%
KB [2]
  Control: 184%
KB [3]
  Control: 953%

## O=C(CCl)N1c2ccccc2Oc2ccccc21
KB [4]
  Control: 236%
KB [5]
  Control: 138%

## OCCN(CCO)CCCN1c2ccccc2Oc2ccccc21
GC3/Cl [6]
  IC10: 25 µM
GC3/Cl [7]
  IC50: 37 µM
GC3/Cl [8]
  IC50: 4.8 nM
GC3/Cl [9]
  IC50: 2 nM
GC3/Cl [10]
  Control: 1070%
KB [2]
  Control: 473%
KB [11]
  IC50: 38 µM
KB [12]
  IC50: 5.9 nM
KB [13]
  IC50: 2.7 nM
KB [3]
  Control: 1666%
KB [14]
  IC10: 25 µM

## c1ccc2c(c1)Oc1ccccc1N2CCCN1CCCCC1
GC3/Cl [10]
  Control: 633%
KB [2]
  Control: 435%
KB [3]
  Control: 1227%

## c1ccc2c(c1)Oc1ccccc1N2CCCN1CCCC1
GC3/Cl [10]
  Control: 757%
GC3/Cl [1]
  Control: 250%
KB [2]
  Control: 408%
KB [3]
  Control: 969%

## ClCCCCN1c2ccccc2Oc2ccccc21
GC3/Cl [10]
  Control: 361%
KB [2]
  Control: 398%
KB [3]
  Control: 792%

## c1ccc2c(c1)Oc1ccccc1N2CCCCN1CCOCC1
GC3/Cl [6]
  IC10: 10 µM
GC3/Cl [7]
  IC50: 17 µM
GC3/Cl [8]
  IC50: 2.4 nM
GC3/Cl [9]
  IC50: 2 nM
GC3/Cl [10]
  Control: 1175%
KB [2]
  Control: 702%
KB [11]
  IC50: 18 µM
KB [12]
  IC50: 4.5 nM
KB [13]
  IC50: 2 nM
KB [3]
  Control: 2684%
KB [14]
  IC10: 6 µM

## CCN(CC)CCCN1c2ccccc2Oc2ccccc21
GC3/Cl [7]
  IC50: 10 µM
GC3/Cl [10]
  Control: 1025%
KB [2]
  Control: 546%
KB [11]
  IC50: 15 µM
KB [3]
  Control: 2123%

## CCN(CC)CCCCN1c2ccccc2Oc2ccccc21
GC3/Cl [10]
  Control: 737%
KB [2]
  Control: 211%
KB [3]
  Control: 697%

## c1ccc2c(c1)Oc1ccccc1N2CCCN1CCOCC1
GC3/Cl [6]
  IC10: 25 µM
GC3/Cl [7]
  IC50: 40 µM
GC3/Cl [8]
  IC50: 2.1 nM
GC3/Cl [9]
  IC50: 2 nM
GC3/Cl [10]
  Control: 960%
KB [2]
  Control: 742%
KB [11]
  IC50: 73 µM
KB [12]
  IC50: 1.9 nM
KB [13]
  IC50: 1.6 nM
KB [3]
  Control: 1717%
KB [14]
  IC10: 25 µM

## c1ccc2c(c1)Oc1ccccc1N2CCCCN1CCCC1
GC3/Cl [7]
  IC50: 7 µM
GC3/Cl [10]
  Control: 1315%
KB [2]
  Control: 198%
KB [11]
  IC50: < 7 µM
KB [3]
  Control: 477%

## O=C(CN1CCN(CCO)CC1)N1c2ccccc2Oc2ccccc21
KB [2]
  Control: 280%
KB [3]
  Control: 776%

## OCCN(CCO)CCCCN1c2ccccc2Oc2ccccc21
GC3/Cl [7]
  IC50: 16 µM
GC3/Cl [10]
  Control: 1165%
KB [2]
  Control: 92%
KB [11]
  IC50: < 10 µM
KB [3]
  Control: 403%

## OCCN1CCN(CCCN2c3ccccc3Oc3ccccc32)CC1
GC3/Cl [10]
  Control: 879%
KB [2]
  Control: 343%
KB [3]
  Control: 824%

## ClCCCN1c2ccccc2Oc2ccccc21
GC3/Cl [6]
  IC10: 50 µM
GC3/Cl [7]
  IC50: 83 µM
GC3/Cl [8]
  IC50: 2 nM
GC3/Cl [9]
  IC50: 1.7 nM
GC3/Cl [10]
  Control: 570%
KB [2]
  Control: 454%
KB [11]
  IC50: 57 µM
KB [12]
  IC50: 11.8 nM
KB [13]
  IC50: 5.3 nM
KB [3]
  Control: 342%
KB [14]
  IC10: 20 µM

## c1ccc2c(c1)Oc1ccccc1N2CCCCN1CCCCC1
GC3/Cl [7]
  IC50: 7 µM
GC3/Cl [10]
  Control: 1121%
KB [2]
  Control: 196%
KB [11]
  IC50: < 7 µM
KB [3]
  Control: 1071%

## O=C(CN1CCCCC1)N1c2ccccc2Oc2ccccc21
GC3/Cl [6]
  IC10: 40 µM
GC3/Cl [7]
  IC50: 88 µM
GC3/Cl [8]
  IC50: 2.9 nM
GC3/Cl [9]
  IC50: 2.2 nM
KB [2]
  Control: 326%
KB [11]
  IC50: 73 µM
KB [12]
  IC50: 6 nM
KB [13]
  IC50: 2.3 nM
KB [3]
  Control: 2023%
KB [14]
  IC10: 40 µM

## O=C(CN1CCOCC1)N1c2ccccc2Oc2ccccc21
KB [2]
  Control: 290%
KB [3]
  Control: 674%

## OCCN1CCN(CCCCN2c3ccccc3Oc3ccccc32)CC1
GC3/Cl [7]
  IC50: 7 µM
GC3/Cl [10]
  Control: 1340%
KB [2]
  Control: 91%
KB [11]
  IC50: < 7 µM
KB [3]
  Control: 188%

## O=C(CN1CCCC1)N1c2ccccc2Oc2ccccc21
KB [2]
  Control: 188%
KB [3]
  Control: 776%

## COc1ccc(CCN(C)CCCC(C#N)(c2ccc(OC)c(OC)c2)C(C)C)cc1OC (stereo not given)
KB [3]
  Control: 1124%
